Shown are actives, neighbours in structure and some others; about 0.73% of the full set was active somewhere.
DDE Tn7 FP inh: inhibitors of Tn7 peptide binding to fibrin DD(E), primary screen, biochemical, fluorescence polarization, human fibrin, Tn7 probe; Fibrinogen beta chain (Homo sapiens), P02675; FP displacement of FITC-Tn7 peptide from fibrin DD(E); 0% = median of compound wells per plate; inhibition, % at 8.3 µM; hit rate 0.13% among 370,000;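 active = inhibition above the mean of compounds falling within the control limits plus 3 SD of them, cut at about 14% in these data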;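 note: 0% = plate median of compound wells and 100% = 10 µM Aha-Tn7 peptide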
Target sequence (P02675 whole entry, looked up): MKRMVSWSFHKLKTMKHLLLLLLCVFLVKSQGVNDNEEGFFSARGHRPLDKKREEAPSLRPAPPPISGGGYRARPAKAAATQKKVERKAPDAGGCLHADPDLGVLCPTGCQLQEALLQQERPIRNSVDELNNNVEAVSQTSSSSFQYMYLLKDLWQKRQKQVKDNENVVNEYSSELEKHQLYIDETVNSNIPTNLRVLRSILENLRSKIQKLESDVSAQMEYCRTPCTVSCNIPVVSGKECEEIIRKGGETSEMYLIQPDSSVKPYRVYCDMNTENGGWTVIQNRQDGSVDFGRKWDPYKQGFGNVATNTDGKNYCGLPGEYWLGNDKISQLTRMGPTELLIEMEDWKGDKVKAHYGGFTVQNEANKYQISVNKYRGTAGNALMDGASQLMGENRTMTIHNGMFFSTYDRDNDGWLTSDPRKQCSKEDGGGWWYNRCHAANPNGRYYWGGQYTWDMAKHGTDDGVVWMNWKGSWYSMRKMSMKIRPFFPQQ
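Assay system: Human clot-derived fibrin DD(E) complex | Buffer or medium: Tris/NaCl/CaCl2 buffer, pH 7.8 | Repeats: One replicate per compound | Benchmarks: Aha-Tn7 high control | Measure: % inhibition scaled between sample-field median and high-control FP | Schedule: 10 min plus 3 h, room temperature | Signal: Fluorescence polarization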
Cardiac RTF inh: cardiac RTF calcium sensitivity inhibitors, primary screen, biochemical, IANBD-TnC fluorescence, EC70 calcium; inhibition, % at 7.15 µM; IANBD-labeled cardiac RTF, Ca2+ fluorescence; hit rate 0.12% among 340,000; Troponin I, cardiac muscle (Homo sapiens) + Troponin T, cardiac muscle (Homo sapiens) + …; AID 493244, 2011;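 active = inhibition above the mean inhibition of all tested compounds plus 3 SD, cut at about 17% in these data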;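 note: assay run at fixed EC70 calcium of 1.6 mM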
Tn6 DDE FP: inhibitors of Tn6 peptide binding to fibrin DD(E), primary screen, biochemical, fluorescence polarization, human fibrin, Tn6 probe. Fibrinogen beta chain (Homo sapiens), P02675. Fibrin DD(E) TRITC-Tn6 fluorescence polarization displacement. inhibition, % at 8.3 µM. hit rate 0.21% among 370,000. AID 720509, 2013;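 active = inhibition above a per-campaign cutoff: mean of compounds within control limits plus 3 SD, cut at about 15% in these data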;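 note: 0% = median of all compound wells on the plate and 100% = blocking peptide control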
C-LANA FP: inhibitors of KSHV C-LANA binding to DNA, primary screen, biochemical, fluorescence polarization, FAM-LBS DNA, MBP-C-LANA, single point | hit rate 0.078% among 340,000 | inhibition, % at 9 µM | AID 504423, 2011;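 active = highest replicate inhibition at or above 60% at 9 µM, even if other replicates fall short; inactive = all replicates below 60% inhibition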;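 note: 0% = neutral control wells and 100% = 4 µM acridine orange control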
Keap1 Nrf2 FP: Keap1-Nrf2 protein-protein interaction inhibitors, primary screen, biochemical, fluorescence polarization, single point. Kelch-like ECH-associated protein 1 (Homo sapiens), Q14145. Keap1 Kelch-Nrf2 peptide fluorescence polarization, 1536-well. inhibition, % at 9.4 µM. hit rate 0.15% among 340,000. AID 504523, 2011; in the data active = inhibition above about 12%;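 note: human Keap1 Kelch domain with fluorescein labeled Nrf2 9mer peptide probe; 0% = neutral control wells and 100% = peptide positive control; higher means more block of Keap1 binding to Nrf2 peptide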
RTF Ca sens act: cardiac RTF calcium sensitivity activators, primary screen, biochemical, IANBD-TnC fluorescence, EC20 calcium; Troponin I, cardiac muscle (Homo sapiens) + Troponin T, cardiac muscle (Homo sapiens) + …; IANBD-labeled TnC RTF fluorescence at EC20 calcium; 0% EC20 calcium, 100% full calcium; activation, % at 7.2 µM; hit rate 0.24% among 340,000; AID 493008, 2010;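 active = activation above the mean over all tested compounds plus 3 SD, cut at about 30% in these data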;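 note: rise in fluorescence read as greater calcium sensitivity of cardiac thin filaments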
An asterisk follows results filed as active; i = inactive; nt = not tested or not shown; + = active, no number.

SMILES | DDE Tn7 FP inh | Cardiac RTF inh | Tn6 DDE FP | C-LANA FP | Keap1 Nrf2 FP | RTF Ca sens act
COc1ccc(N2C(=O)c3cccc4c(N(C)CCO)ccc(c34)C2=O)cc1 | -2.2 | -71.1 | -1.9 | 32.6 | -1.7 | 48.0*
C=CCN1C(=O)/C(=C/C=C2/N(CC)c3ccc(S(=O)(=O)N(C)C)cc3N2CC)SC1=S | -20.4 | -445.5 | -1.9 | -26.9 | -39.8 | 429.3*
COc1ccccc1OCC(O)CO (centres undefined) | 3.0 | 1.3 | -0.6 | -0.3 | -8.5 | 7.8
COC(=O)[C@]12CCCCC=C1N(Cc1ccc(Cl)cc1Cl)C(=O)[C@H](CC(=O)NCCc1ccccc1OC)C2 | -3.1 | nt | -2.9 | nt | nt | nt
C[C@@H]1COc2cc(NCCCN3CCOCC3)ccc2S(=O)(=O)N1 | 1.8 | nt | 2.0 | nt | nt | nt
CCOC(=O)[C@]12CCCC=C1N(CCCOC)C(=O)[C@@H]2CC(=O)N1CCN(C(=O)C2CC2)CC1 | -4.7 | nt | 3.4 | nt | nt | nt
CCCCOCCCNC(=O)C[C@H]1C[C@@]2(C(=O)OC)C(=C[C@H](C(C)C)O[C@@H]2C2CC2)N(Cc2cccc3ccccc23)C1=O | -0.6 | nt | -5.0 | nt | nt | nt
CCOC(=O)C1Nc2ccc(C(F)(F)F)cc2C2c3ccccc3CC12 (centres undefined) | 3.1 | -7.4 | 0.4 | 1.2 | -6.6 | 9.3
CN1C2=N[C@@H](c3ccc4ccccc4c3)CC(=O)N2/C(=C\c2ccccc2)[C@H]1c1ccccc1 | -1.6 | nt | -1.2 | nt | nt | nt
Cc1cc(NC(=O)C(C)SCC(=O)N(C)CC(=O)Nc2ccc(Br)cc2C)no1 (centres undefined) | 3.4 | -1.2 | -0.7 | 2.0 | 0.8 | -4.9
Cc1ccc(S(=O)(=O)OCC(=O)Nc2ccc(C(=O)O)c(O)c2)cc1 | 5.1 | -10.3 | -9.7 | 62.3* | -4.8 | -6.3
CC1=Nc2ccccc2/C1=C\c1nc(-c2ccc(C(F)(F)F)cc2)oc1O | -3.9 | -44.6 | 1.5 | 4.0 | -0.2 | 155.9*
CCOc1cccc(C=NNC(=O)C(=O)Nc2cccc(C(F)(F)F)c2)c1O | -2.7 | nt | -6.6 | nt | nt | nt
O=C(COC(=O)c1c2c(nc3ccccc13)/C(=C/c1ccco1)CC2)NC1CCCC1 | -3.0 | 17.4* | -5.5 | 0.8 | 1.9 | -7.1
CC1C/C(=C/c2cccn2C)C(=O)/C(=C/c2cccn2C)C1 (centres undefined) | 5.1 | -410.0 | 1.2 | -7.2 | -16.0 | 375.5*
COc1ccc(C2C(C(=O)Nc3ccc(F)cc3F)CCC(=O)N2c2ccc(OC)cc2)cc1 (centres undefined) | 6.2 | nt | 9.3 | nt | nt | nt
Cc1cc(C)nc(NC(=O)c2c(Cl)cccc2Cl)n1 | 3.3 | 5.1 | 0.1 | 84.8* | -1.3 | -1.5
CN(C)CCCNc1cc(O)c2ncccc2c1 | -3.6 | -21.8 | 6.6 | 23.4 | 22.4* | -4.9
CCOC(=O)/C(=C\c1ccc(N2CCC(c3ccccc3)=N2)cc1)C(C)=O | -3.3 | -65.9 | 7.1 | 5.6 | 0.4 | 72.2*
C[n+]1c2cc(N)ccc2cc2ccc(N)cc21 | -7.3 | i | -3.0 | 195.3* | + | +
Cc1ccc2c(c1)CCCN2CC(=O)N(C)c1c(N)n(Cc2ccccc2)c(=O)[nH]c1=O | 8.6 | -55.0 | -0.4 | 13.1 | 7.3 | 37.7*
CCc1nc2ccc(C(=O)NCCCN3CCCC3=O)cn2c1N(C)Cc1ccc(OC)cc1 | -0.9 | nt | 4.0 | nt | nt | nt
Cc1cc(C(=O)O)ccc1-c1ccc(/C=C2\SC(=O)N(CC(=O)Nc3ccc4c(c3)OCO4)C2=O)o1 | -1.5 | -1.6 | -1.9 | 10.5 | 13.5* | 46.0*
CCN(CC)c1ccc2c(c1)OC(N)=C(C#N)C2c1cccnc1 (centres undefined) | -28.2 | -197.1 | 5.9 | 1.5 | -75.6 | 157.5*
CCn1c(Cc2cccs2)nnc1SCC(=O)Nc1ccc2c(c1)OCCO2 | 10.7 | nt | -5.8 | nt | nt | nt
O=[N+]([O-])c1cnc(Sc2ccncn2)s1 | -4.2 | -3.4 | -3.7 | 0.7 | -0.5 | 3.7

Assay outcomes: PubChem BioAssay, several laboratories
